# ChEMBL document CHEMBL1811823, “Quinazolinone linked pyrrolo[2,1-c][1,4]benzodiazepine (PBD) conjugates: Design, synthesis and biological evaluation as potential anticancer agents” (2010)
# Activity calls are given as the source filed them. No cut-off for these calls is given here.
# Assays:
# [1] = test system: SiHa; test: Growth inhibition of human SiHa cells after 48 hrs by SRB assay; format: functional
# Summary of the method: (§1)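 SRB assay with 48 h continuous exposure. Cells were grown in RPMI 1640 with 10% FBS and 2 mM L-glutamine and preincubated 24 h at 37 °C, 5% CO2. Compounds were tested at four concentrations (0.1, 1, 10, 100) in triplicate wells. Cells were fixed with cold TCA (10% final) for 60 min at 4 °C, stained 20 min with 0.4% SRB in 1% acetic acid, and the dye eluted with 10 mM Tris. A540 was read against a 690 nm reference. Percent growth is relative to control wells on each plate.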
# [2] = test system: COLO 205; test: Growth inhibition of human COLO205 cells after 48 hrs by SRB assay; format: functional; conditions: COLO 205, 48 h
# Summary of the method: (§2)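 Cells grown in RPMI 1640 with 10% FBS and 2 mM L-glutamine, plated at densities set by doubling time, pre-incubated 24 h at 37 °C/5% CO2. Drug tested at 0.1, 1, 10 and 100 µM in triplicate wells for 48 h continuous exposure. Cells fixed with cold TCA (final 10%) 60 min at 4 °C, stained with 0.4% SRB, dye eluted in 10 mM Tris. Absorbance read at 540 nm (690 nm reference); percent growth calculated relative to control wells.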
# [3] = test system: ZR-75-1; test: Growth inhibition of human ZR-75-1 cells after 48 hrs by SRB assay; format: functional; conditions: ZR-75-1, 48 h; summary of the method: as §1
# [4] = test system: PC-3; test: Growth inhibition of human PC3 cells after 48 hrs by SRB assay; format: functional; conditions: PC-3, 48 h; summary of the method: as §2
# [5] = test system: A2780; test: Growth inhibition of human A2780 cells after 48 hrs by SRB assay; format: functional; conditions: A2780, 48 h; summary of the method: as §2
# [6] = Growth inhibition of human Gurav cells after 48 hrs by SRB assay; format: functional; summary of the method: as §2
# [7] = test system: HOP-62; test: Growth inhibition of human HOP62 cells after 48 hrs by SRB assay; format: functional; conditions: HOP-62, 48 h; summary of the method: as §2
# [8] = test system: KB; test: Growth inhibition of human KB cells after 48 hrs by SRB assay; format: functional; summary of the method: as §2
# [9] = Growth inhibition of human DWD cells after 48 hrs by SRB assay; format: functional; summary of the method: as §2
# [10] = test system: A549; test: Growth inhibition of human A549 cells after 48 hrs by SRB assay; format: functional; conditions: A549, 48 h; summary of the method: as §2
# [11] = test system: Nucleic Acid; test: Binding affinity to calf thymus DNA assessed as change in melting temperature at 20 uM at pH 7 incubated for 18 hrs at 37 degC by thermal denaturation assay; format: nucleic-acid assay; conditions: Bos taurus
# Summary of the method: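 CT-DNA (100 µM in phosphate) with 20 µM ligand, 1:5 [PBD]/[DNA], in 10 mM sodium phosphate/1 mM Na2EDTA buffer pH 7.00. Ligand added from methanol solution; incubated at 37 °C for 0 or 18 h. A260 monitored while heating 1 °C/min over 40–90 °C. Tm taken from d(A260)/dT maxima; ΔTm = Tm(DNA+PBD) − Tm(DNA alone). Values are means of at least three determinations, corrected for methanol cosolvent.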
# [12] = test system: MCF7; test: Growth inhibition of human MCF7 cells after 48 hrs by SRB assay; format: functional; conditions: MCF7, 48 h; summary of the method: as §2
# [13] = test system: A-375; test: Decrease in Bcl-2 mRNA expression in human A375 cells at 4 uM after 24 hrs by RT-PCR
# [14] = test system: A-375; test: Increase in active caspase-3 protein level in human A375 cells at 4 uM after 24 hrs by Western blot; format: functional, cell-based
# Summary of the method: (§3)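 A375 cells were exposed 24 h at 4 µM. Lysates (30 µg/lane) were run on 12% SDS-PAGE and transferred to PVDF, then probed overnight at 4 °C with anti-cleaved caspase-3 (1:200, detects 21 kDa) or anti-PARP (1:2000, detects 113 and 85 kDa). HRP secondary and chemiluminescence were used. β-tubulin was the loading control; untreated and DMSO controls were included.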
# [15] = test system: A-375; test: Increase in cytochrome C release in human A375 cells at 4 uM after 24 hrs by Western blot; format: functional, cell-based
# Summary of the method: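 Western blot of A375 cell lysates after 24 h exposure at 4 µM, with 30 µg protein/lane on 12% SDS-PAGE and transfer to PVDF. Probed overnight at 4 °C with anti-cytochrome c (1:500), then HRP secondary and chemiluminescence. β-actin was the loading control; untreated and DMSO-only cells served as controls.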
# [16] = test system: A-375; test: Cytotoxicity against human A375 cells assessed as cell viability after 24 hrs by MTT assay; format: functional
# Summary of the method: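 A375 cells seeded at 10,000/well, incubated overnight, then treated for 24 h. MTT added at 10% of culture volume for 2 h at 37 °C. Formazan dissolved in 20% SDS/50% DMF overnight at 37 °C; absorbance read at 570 nm against a medium blank. Viability expressed as percent of untreated cells.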
# [17] = test system: A-375; test: Induction of apoptosis in human A375 cells assessed as sub-G1 phase accumulation at 4 uM after 24 hrs by propidium iodide staining based flow cytometry; format: functional
# Summary of the method: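 A375 cells (5×10^5 per 60 mm dish) were grown 24 h, then treated 24 h at 0–4 µM. Cells were harvested with trypsin-EDTA, fixed in ice-cold 70% ethanol for 30 min at 4 °C, treated with RNase A (1 mg/ml) for 30 min at 37 °C, and stained with propidium iodide. Cell-cycle distribution, including the sub-G1 fraction, was measured by flow cytometry. DMSO-exposed cells were the control.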
# [18] = test system: A-375; test: Increase in active PARP cleavage product (85kDa) level in human A375 cells at 4 uM after 24 hrs by Western blot; format: functional, cell-based; summary of the method: as §3
# [19] = test system: A-375; test: Increase in p53 protein expression in human A375 cells at 4 uM after 24 hrs by Western blot; format: functional, cell-based
# Summary of the method: (§4)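 A375 cells (DMEM, 10% FCS, 37 °C, 5% CO2) were treated at 4 µM for 24 h. Lysates were loaded at 30 µg protein/lane on 12% SDS-PAGE and transferred to PVDF. Membranes were blocked 2 h in TBST, incubated with primary antibody overnight at 4 °C (p53 1:100, p27 1:500, NF-κB p65 1:500), then HRP secondary 1 h, with chemiluminescent detection. β-actin was the loading control; untreated and DMSO controls were run.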
# [20] = test system: A-375; test: Inhibition of NF-kappaB signaling in human A375 cells at 4 uM after 24 hrs by Western blot; format: cell-based; summary of the method: as §4
# [21] = test system: A-375; test: Cell cycle arrest in human A375 cells assessed as decrease in G2/M phase at 4 uM after 24 hrs by propidium iodide staining based flow cytometry; format: functional; parameters: scale not given: the % may be the effect or the level left
# Summary of the method: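 A375 melanoma cells (DMEM, 10% FCS, 37 °C, 5% CO2) seeded at 5×10^5 per dish and grown 24 h, then exposed to 0–4 µM for 24 h. Harvested with trypsin-EDTA, fixed in ice-cold 70% ethanol, RNase A treated (1 mg/ml, 37 °C, 30 min), stained with propidium iodide and analysed by flow cytometry for phase distribution.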
# [22] = test system: A-375; test: Increase in p27 protein expression in human A375 cells at 4 uM after 24 hrs by Western blot; format: functional, cell-based; summary of the method: as §4
compound,measurement,setting,value
COc1cc2c(cc1OCCCCCOc1ccc(-n3c(/C=C/c4ccccc4)nc4ccccc4c3=O)cc1)N=C[C@@H]1CCCN1C2=O,GI50,[1],2080 nM
same,GI50,[2],2000 nM
same,GI50,[3],150 nM
same,GI50,[4],1830 nM
same,GI50,[5],150 nM
same,GI50,[6],1820 nM
same,GI50,[7],2310 nM
same,GI50,[8],2150 nM
same,GI50,[9],170 nM
same,GI50,[10],26200 nM
same,ΔTm,[11],2 °C
same,GI50,[12],2500 nM
COc1cc2c(cc1OCCCCCOc1ccc3nc(C)n(-c4ccc(I)cc4C)c(=O)c3c1)N=C[C@@H]1CCCN1C2=O,GI50,[1],170 nM
same,GI50,[2],160 nM
same,GI50,[3],160 nM
same,GI50,[4],160 nM
same,GI50,[5],140 nM
same,GI50,[6],160 nM
same,GI50,[7],160 nM
same,GI50,[8],150 nM
same,GI50,[9],130 nM
same,GI50,[10],160 nM
same,ΔTm,[11],2.1 °C
same,GI50,[12],110 nM
COc1cccc2c1C(=O)c1c(O)c3c(c(O)c1C2=O)C[C@@](O)(C(=O)CO)C[C@@H]3O[C@H]1C[C@H](N)[C@H](O)[C@H](C)O1 [DOXORUBICIN],GI50,[1],170 nM
same,GI50,[2],140 nM
same,GI50,[5],160 nM
same,GI50,[6],170 nM
same,GI50,[7],140 nM
same,GI50,[8],170 nM
same,GI50,[9],100 nM
same,GI50,[12],170 nM
COc1cc2c(cc1OCCCCCOc1ccc3nc(C)n(-c4ccc(F)c(Cl)c4)c(=O)c3c1)N=C[C@@H]1CCCN1C2=O,Decrease in Bcl-2 mRNA expression,[13],Active
same,Activity,[14],Active
same,Activity,[15],Active
same,GI50,[1],170 nM
same,GI50,[2],130 nM
same,GI50,[3],150 nM
same,GI50,[4],170 nM
same,GI50,[5],110 nM
same,Activity,[16],58.72%
same,Activity,[17],24.1%
same,Activity,[18],Active
same,GI50,[6],< 100 nM
same,GI50,[7],140 nM
same,GI50,[8],150 nM
same,GI50,[9],130 nM
same,GI50,[10],130 nM
same,ΔTm,[11],2.3 °C
same,Activity,[19],Active
same,GI50,[12],< 100 nM
same,inhibition,[20],Active
same,Activity,[21],11.92%
same,Activity,[22],Active
COc1ccc(-n2c(C)nc3ccc(OCCCCCOc4cc5c(cc4OC)C(=O)N4CCC[C@H]4C=N5)cc3c2=O)cc1,GI50,[1],180 nM
same,GI50,[2],140 nM
same,GI50,[3],150 nM
same,GI50,[4],170 nM
same,GI50,[5],140 nM
same,GI50,[6],< 100 nM
same,GI50,[7],180 nM
same,GI50,[8],160 nM
same,GI50,[9],130 nM
same,GI50,[10],140 nM
same,ΔTm,[11],2.2 °C
same,GI50,[12],< 100 nM
COc1cc2c(cc1OCCCOc1ccc(-n3c(C)nc4ccccc4c3=O)cc1)N=C[C@@H]1CCCN1C2=O,GI50,[1],160 nM
same,GI50,[2],140 nM
same,GI50,[3],150 nM
same,GI50,[4],130 nM
same,GI50,[5],100 nM
same,GI50,[6],130 nM
same,GI50,[7],160 nM
same,GI50,[8],150 nM
same,GI50,[9],110 nM
same,GI50,[10],1480 nM
same,ΔTm,[11],2 °C
same,GI50,[12],1830 nM
COc1cc2c(cc1O)N=C[C@@H]1CCCN1C2=O,GI50,[1],170 nM
same,GI50,[2],110 nM
same,GI50,[4],200 nM
same,GI50,[5],140 nM
same,GI50,[6],160 nM
same,GI50,[7],150 nM
same,GI50,[8],170 nM
same,GI50,[10],160 nM
same,ΔTm,[11],0.7 °C
same,GI50,[12],170 nM
